Rows were chosen to be rich in hits. Some 2.3% of all compounds tested hit in one or more screens of this group.
SUMO1 PPI mod = alters human SUMO1 binding to SIM partners | P63165 | SUMO1 binding to a labelled peptide, TR-FRET, 1 h | inhibition, % at 20 µM | 360,000 compounds, 0.33% hits | AID 602429; in the data active = inhibition above about 37%
Target sequence (P63165 whole entry, looked up): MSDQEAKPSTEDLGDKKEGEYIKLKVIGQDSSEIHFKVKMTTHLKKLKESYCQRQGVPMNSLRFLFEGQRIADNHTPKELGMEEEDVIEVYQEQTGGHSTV
CSN inh = CSN deneddylation inhibition; Q92905; Purified CSN, SCF-Nedd8-OG deneddylation, fluorescence polarization; inhibition, % at 12.5 µM; 360,000 compounds, 0.38% hits; AID 651999;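 active = pattern-corrected inhibition above about 35%, with an unprinted fluorescence ratio check between 0.5 and 1.5, limit read from the data, passing the limit was not always enough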;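 also: 0% = enzyme with substrate and 100% = substrate without enzyme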
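Test system: purified human Csn5 enzyme expressed in HEK293T cells. Amount: 0.24 nM enzyme. Reagent: SCFSkp2-Nedd8OG substrate at 10 nM final. Schedule: 90 min incubation of compound, enzyme and substrate at room temperature. Detection: fluorescence polarization. Read-out: % inhibition of substrate cleavage by Csn5.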
Rpn11 block = Rpn11 (human) deubiquitinase inhibition; 360,000 compounds, 0.59% hits; inhibition, % at 20 µM; O00487; human 26S proteasome, Ub4-pepOG fluorescence polarization; 20S core pre-blocked with epoxomicin;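 active = inhibition at 20 µM, scaled to each plate's controls, above about 33%, limit read from the data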
Target sequence (O00487 whole entry, looked up): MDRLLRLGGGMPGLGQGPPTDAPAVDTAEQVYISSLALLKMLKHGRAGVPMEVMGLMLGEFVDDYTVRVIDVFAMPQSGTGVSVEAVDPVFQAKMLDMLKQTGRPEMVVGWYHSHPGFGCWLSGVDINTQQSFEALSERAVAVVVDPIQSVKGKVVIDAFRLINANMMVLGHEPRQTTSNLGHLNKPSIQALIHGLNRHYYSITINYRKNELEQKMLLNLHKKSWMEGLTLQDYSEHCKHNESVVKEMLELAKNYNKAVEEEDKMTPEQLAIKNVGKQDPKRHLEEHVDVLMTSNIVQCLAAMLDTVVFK
SKN-1 inh = C. elegans SKN-1 inhibition; C. elegans VP596 Pgst-4::GFP/RFP ratio, acrylamide-induced, 24 h; inhibition, % at 21.8 µM; 360,000 compounds, 0.49% hits;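 active = interference check ratio from 0.5 to 1.5 plus GFP to RFP signal ratio inhibition reaching or exceeding a fixed threshold, cut at about 30% in these data, passing the limit was not always enough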
DNMT1 inh = DNMT1 (human) enzyme inhibition | P26358 | DNMT1 molecular beacon, Hinp1I cleavage, fluorescence | inhibition (reported as % activation of signal), % at 10 µM | 360,000 compounds, 0.83% hits | AID 588458; in the data active = inhibition above about 50%
MT1-MMP act inh = inhibitors of human MT1-MMP activation. HT1080 RFP-PRO-GFP cells, GFP/RFP ratio fluorescence, overnight; percent of plate control window, DMSO zero. GFP/RFP ratio change, % at 20 µM. 360,000 compounds, 0.061% hits;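 active = GFP/RFP ratio change of at least 30% with cell ATP level not reduced by more than half and red fluorescence within 50% of control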
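Assay system: HT1080 RFP-PRO-GFP cells. Benchmarks: DMSO vehicle wells and RFP-L50D-GFP reporter cell wells. Times: overnight cell settling, then overnight compound exposure, 37 °C, 5% CO2. Compound: 20 µM single dose, 1% DMSO. Read-out basis: GFP/RFP fluorescence ratio.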
Starred values were filed as active, the others as inactive; x = no result given.

SMILES | SUMO1 PPI mod | CSN inh | Rpn11 block | SKN-1 inh | DNMT1 inh | MT1-MMP act inh
COc1nc(-c2ccccc2)ccc1-c1noc(-c2ccco2)n1 | 5 | 2 | 12 | 63* | -9 | -3
Cc1cc(C)c2nc(C)cc(N/N=C/c3ccc(O)cc3)c2c1 | 30 | 4 | -23 | -14 | 62* | -30
COc1ccc(OC)c(Nc2cc3ccccc3c(=O)[nH]2)c1 | 5 | 26 | -15 | 5 | 14 | -34
O=C(C1COc2ccccc2O1)N1CCCC1 (stereo unspecified) | 5 | 6 | -1 | -27 | 1 | -1
COc1ccc2c(c1)CCC(=O)[C@H](O)C[C@H](c1ccccc1)OC2=O | 1 | -4 | x | 4 | x | 3
COC(=O)C1=C(C)N=c2s/c(=C/c3cccs3)c(=O)n2C1c1ccc(F)cc1 (stereo unspecified) | -4 | 2 | 6 | 35* | -6 | 7
O=C(NC1(O)C(=O)c2ccccc2C1=O)c1c(Cl)cccc1Cl | 10 | 9 | 9 | -9 | 53* | 6
O=C(Nc1ccc2oc(=O)ccc2c1)c1ccc(-c2cccc([N+](=O)[O-])c2)o1 | 75* | 44 | 10 | 12 | 22 | -11
Cc1ccc2nc(Nc3nc(CSc4nnnn4-c4ccccc4)cc(=O)[nH]3)nc(C)c2c1 | 2 | 7 | -3 | 35* | -18 | -1
CC(C)C(C(=O)O)N1C(=O)/C(=C/c2cccn2C)SC1=S (stereo unspecified) | -29 | 66* | x | 14 | 10 | -10
CCNC1=C(Cl)C(=O)c2ccccc2C1=O | -26 | 8 | 0 | 37* | -17 | 17
CC(C)c1ccc(NC(=O)C2C3C=CC(CC3)C2C(=O)O)cc1 (stereo unspecified) | 14 | 109 | 5 | 20 | 8 | 4
CCc1c(C)nc2cc(-c3ccccc3)[nH]n2c1=O | 9 | -3 | -3 | 36* | -1 | -9
Cc1ccc(S(=O)(=O)N2CCOCC2)cc1C(=O)OCC(=O)Nc1ccc2[nH]c(=O)[nH]c2c1 | 82* | 0 | -2 | 19 | 2 | -5
Cc1cccc(C)c1NC(=O)CS(=O)CC(=O)Nc1ccc(N2CCOCC2)cc1 (stereo unspecified) | -2 | -1 | 1 | 5 | 1 | 0
COC(=O)C[C@H]1CC[C@@H](NC(=O)Nc2ccc(C(F)(F)F)cc2)[C@@H](CO)O1 | 0 | 2 | x | -5 | x | 3
O=C(Cn1cnc2c(nnn2-c2cccc(F)c2)c1=O)Nc1ccc2c(c1)OCCO2 | 5 | 4 | 3 | 14 | 5 | 0
O=C(Nc1ccc(OC(F)F)c(Cl)c1)c1ccccn1 | 0 | -2 | -1 | 59* | 3 | 3
Brc1ccc2oc(-c3ccn[nH]3)cc2c1 | 2 | 3 | 14 | 39* | 3 | 2
Cc1cccc(C)c1NC(=O)C1C(c2ccc3c(c2)OCO3)=Nc2ccccc2N1C(=O)c1cccc2ccccc12 (stereo unspecified) | -31 | 8 | x | 9 | x | -13
Clc1ccc(-c2csc(-c3cccnc3)n2)s1 | -17 | 2 | -1 | 92* | 7 | 5
O=C1CSc2ccc(S(=O)(=O)NCc3ccccc3Cl)cc2N1 | 5 | 0 | 5 | 15 | 1 | 1
O=C(O)c1ccc(NC2=C/C(=N/S(=O)(=O)c3ccccc3)c3ccccc3C2=O)cc1 | 62* | 30 | -13 | 5 | 70* | -2
O=C1C(c2ccnc3ccccc23)=C(O)c2ccccc21 | 22 | 7 | 9 | 6 | 52* | -1
COc1ccccc1Cc1c(-c2ccco2)nc2cc(C)c(Br)c(C)n12 | 24 | 27 | x | 6 | x | -5
NC(=O)c1c(NC(=O)c2c(F)cccc2F)sc2c1CCN(Cc1ccccc1)C2 | 3 | 13 | 30 | 31 | -1 | -21
CCOC(=O)C1(C)CCCN1C(=O)c1ccc(OC)cc1 (stereo unspecified) | 0 | -9 | 3 | 15 | 6 | -2
